Published values pooled from the literature.
Protocols differ between the studies behind these lines.
Action: agonist
CNR2: Cannabinoid receptor 2 (CNR2, Homo sapiens, UniProt P34972)
AHR: Aryl hydrocarbon receptor (AHR, Homo sapiens, UniProt P35869)
MC5R: Melanocortin receptor 5 (MC5R, Homo sapiens, UniProt P33032)
ADRB2: Beta-2 adrenergic receptor (ADRB2, Homo sapiens, UniProt P07550)

| SMILES | target | effect on | method | EC50 [nM] |
| --- | --- | --- | --- | --- |
| CC1CCN(C(NC(=O)c2ccc(C(C)(C)C)cc2)C(Cl)(Cl)Cl)CC1 (stereo not drawn) | CNR2 | cAMP | TR-FRET | 50.1 |
| CC(C)OC(=O)c1cccc(C(=O)c2c[nH]c3ccccc23)n1 | AHR | reporter gene | luciferase | > 10000 |
| CSCC[C@H](NC(=O)[C@@H](NC(=O)[C@@H](N)Cc1ccc(O)cc1)C(C)C)C(=O)NCC(=O)N[C@@H](Cc1c[nH]cn1)C(=O)N[C@@H](Cc1ccccc1)C(=O)N[C@@H](CCCNC(=N)N)C(=O)N[C@@H](Cc1c[nH]c2ccccc12)C(=O)O | MC5R | reporter gene | – | 23900 |
| COC(=O)c1ccccc1C(=O)c1c[nH]c2ccccc12 | AHR | reporter gene | luciferase | > 10000 |
| CCOC(=O)[C@](CC)(CCCS(=O)(=O)CCOCCOCCNC(=O)OC(C)(C)C)NC(=O)c1ccc(C2CC2)c(Cc2ccc(F)cc2)n1 | CNR2 | cAMP | – | 17 |
| Cc1ccc(-n2c(C)ccc2C)c2c1CC(C)(C)O2 | ADRB2 | calcium signal | fluorescence | 65000 |
| c1ccc(Nc2nc3ccccc3nc2Nc2ccccc2)cc1 | CNR2 | cAMP | TR-FRET | 25.1 |
| O=c1ccn([C@@H]2O[C@H](COP(=O)(O)OP(=O)(O)O)[C@@H](O)[C@H]2O)c(=O)[nH]1 | P2Y purinoceptor 6 (P2RY6, Homo sapiens, UniProt Q15077) | inositol phosphate | – | 295 |
| N=C(N)NCCC[C@H](NC(=O)[C@H](Cc1ccccc1)NC(=O)[C@@H](N)Cc1cnc[nH]1)C(=O)N[C@@H](Cc1c[nH]c2ccccc12)C(=O)O | MC5R | reporter gene | – | > 100000 |
| COC(=O)c1cccc(C(=O)c2c[nH]c3ccc(Cl)cc23)n1 | AHR | reporter gene | luciferase | 32 |
| COc1ccc(CNC(=S)NC(C)(C)C)cc1 | ADRB2 | calcium signal | fluorescence | 1900 |
| CSCC[C@H](NC(=O)[C@@H](NC(=O)[C@@H](N)Cc1ccc(O)cc1)C(C)C)C(=O)NCC(=O)N[C@@H](Cc1c[nH]cn1)C(=O)N[C@@H](Cc1ccccc1)C(=O)N[C@@H](CCCNC(=N)N)C(=O)N[C@@H](Cc1c[nH]c2ccccc12)C(=O)N[C@@H](CC(=O)O)C(=O)N[C@@H](CCCNC(=N)N)C(=O)O | MC5R | reporter gene | – | 7360 |
